ChEMBL document CHEMBL2311303, “Synthesis and anticancer activity of a novel series of 9-O-substituted berberine derivatives: a lipophilic substitute role” (Bioorg Med Chem Lett, 2013)
The source made the active and inactive calls. The calls are words filed in the database; no cut-off is given here.

What was measured:
HepG2 [1] = assay: Induction of apoptosis in human HepG2 cells assessed as early apoptotic cells at 0.25 uM after 24 hrs using annexin-V/FITC/propidium iodide staining by flow cytometry analysis (reference value: 2.05%); type: functional
Outline: (§1)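 HepG2 cells exposed for 24 h to 0.25, 0.5 or 1.0 µM, with vehicle alone as control. Cells then double-stained with annexin V-FITC/PI and analysed by flow cytometry. Quadrant read-out: annexin V-positive/PI-negative cells counted as early apoptotic.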

HepG2 [2] = assay: Induction of apoptosis in human HepG2 cells assessed as viable cells at 1 uM after 24 hrs using annexin-V/FITC/propidium iodide staining by flow cytometry analysis (reference value: 94.29%); type: functional; conditions: HepG2, 24 h, read-out: Activity; outline: as §1
HepG2 [3] = assay: Cytotoxicity against human HepG2 cells after 24 to 72 hrs by MTT assay; type: functional, cell-based
Outline: (§2)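 HepG2 cells exposed to a range of concentrations for 24, 48 and 72 h. Viability then read by MTT. Data are means ± SD of at least three replicates from three independent experiments.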

HepG2 [4] = assay: Induction of apoptosis in human HepG2 cells assessed as necrotic cells at 0.25 uM after 24 hrs using annexin-V/FITC/propidium iodide staining by flow cytometry analysis (reference value: 0.51%); type: functional; outline: as §1
HepG2 [5] = assay: Induction of apoptosis in human HepG2 cells assessed as viable cells at 0.25 uM after 24 hrs using annexin-V/FITC/propidium iodide staining by flow cytometry analysis (reference value: 94.29%); type: functional; conditions: HepG2, 24 h, read-out: Activity; outline: as §1
HepG2 [6] = assay: Induction of apoptosis in human HepG2 cells assessed as late apoptotic cells at 0.5 uM after 24 hrs using annexin-V/FITC/propidium iodide staining by flow cytometry analysis (reference value: 3.16%); type: functional; outline: as §1
[7] = Cytotoxicity against mouse BNL-CL2 cells at 10 uM after 48 hrs by MTT assay; type: functional
HepG2 [8] = assay: Cytotoxicity against human HepG2 cells after 48 hrs by MTT assay; type: functional, cell-based; conditions: HepG2, 48 h
HT-29 [9] = assay: Cytotoxicity against human HT-29 cells after 24 hrs by MTT assay; type: functional, cell-based; conditions: HT-29, 24 h
HepG2 [10] = assay: Induction of apoptosis in human HepG2 cells assessed as necrotic cells at 0.5 uM after 24 hrs using annexin-V/FITC/propidium iodide staining by flow cytometry analysis (reference value: 0.51%); type: functional; outline: as §1
HepG2 [11] = assay: Induction of apoptosis in human HepG2 cells assessed as morphological changes at 0.5 to 1 uM after 24 hrs using Hoechst 33258 staining by fluorescence microscopic analysis; type: functional, cell-based
Outline: (§3)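 HepG2 cells left untreated or exposed for 24 h, at 20 µM or at 0.5 or 1.0 µM depending on compound. Cells then stained with Hoechst 33258 and nuclear morphology examined by fluorescence microscopy at ×400.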

HepG2 [12] = assay: Cytotoxicity against human HepG2 cells by MTT assay; type: functional, cell-based; conditions: TDE = time-dependent effect; outline: as §2
HepG2 [13] = assay: Cytotoxicity against human HepG2 cells after 24 hrs by MTT assay; type: functional, cell-based; conditions: HepG2, 24 h
HepG2 [14] = assay: Induction of apoptosis in human HepG2 cells assessed as necrotic cells at 1 uM after 24 hrs using annexin-V/FITC/propidium iodide staining by flow cytometry analysis (reference value: 0.51%); type: functional; outline: as §1
HepG2 [15] = assay: Induction of apoptosis in human HepG2 cells assessed as late apoptotic cells at 0.25 uM after 24 hrs using annexin-V/FITC/propidium iodide staining by flow cytometry analysis (reference value: 3.16%); type: functional; outline: as §1
HT-29 [16] = assay: Cytotoxicity against human HT-29 cells after 48 hrs by MTT assay; type: functional, cell-based; conditions: HT-29, 48 h
HepG2 [17] = assay: Induction of apoptosis in human HepG2 cells assessed as late apoptotic cells at 1 uM after 24 hrs using annexin-V/FITC/propidium iodide staining by flow cytometry analysis (reference value: 3.16%); type: functional; outline: as §1
HepG2 [18] = assay: Induction of apoptosis in human HepG2 cells assessed as early apoptotic cells at 1 uM after 24 hrs using annexin-V/FITC/propidium iodide staining by flow cytometry analysis (reference value: 2.05%); type: functional; outline: as §1
HepG2 [19] = assay: Induction of apoptosis in human HepG2 cells assessed as early apoptotic cells at 0.5 uM after 24 hrs using annexin-V/FITC/propidium iodide staining by flow cytometry analysis (reference value: 2.05%); type: functional; outline: as §1
HepG2 [20] = assay: Induction of apoptosis in human HepG2 cells assessed as viable cells at 0.5 uM after 24 hrs using annexin-V/FITC/propidium iodide staining by flow cytometry analysis (reference value: 94.29%); type: functional; conditions: HepG2, 24 h, read-out: Activity; outline: as §1
HepG2 [21] = assay: Ratio of berberine IC50 to compound IC50 for human HepG2 cells; type: functional
HepG2 [22] = assay: Induction of apoptosis in human HepG2 cells assessed as morphological changes at 20 uM after 24 hrs using Hoechst 33258 staining by fluorescence microscopic analysis; type: functional, cell-based; outline: as §3

Compound | IC50 (HepG2 [8]) | IC50 (HT-29 [9]) | IC50 (HepG2 [13]) | IC50 (HT-29 [16]) | also measured
COc1ccc2cc3[n+](cc2c1OC/C=C(\C)CC/C=C(\C)CCC=C(C)C)CCc1cc2c(cc1-3)OCO2.[Br-] | 0.08 µM | 1.82 µM | 0.21 µM | 0.27 µM | Activity (HepG2 [1]): 1.66%; viability at 1 µM (HepG2 [2]): 69.2%; Activity (HepG2 [3]): Dose-dependent effect; Activity (HepG2 [4]): 3.73%; viability at 0.25 µM (HepG2 [5]): 91.4%; Activity (HepG2 [6]): 17.4%; Activity [7]: <20%; Activity (HepG2 [10]): 2.48%; Activity (HepG2 [11]): Active; Activity (HepG2 [12]): tde; Activity (HepG2 [14]): 17.08%; Activity (HepG2 [15]): 3.2%; Activity (HepG2 [17]): 11.28%; Activity (HepG2 [18]): 2.39%; Activity (HepG2 [19]): 8.71%; viability at 0.5 µM (HepG2 [20]): 71.4%; Ratio IC50 (HepG2 [21]): 104
COc1ccc2cc3[n+](cc2c1OC)CCc1cc2c(cc1-3)OCO2.[Cl-] [BERBERINE CHLORIDE] | 8.32 µM | > 20 µM | 11.2 µM | 8.45 µM | Activity (HepG2 [1]): 2.99%; Activity (HepG2 [22]): Active; viability at 1 µM (HepG2 [2]): 88.8%; Activity (HepG2 [4]): 0.84%; viability at 0.25 µM (HepG2 [5]): 89.8%; Activity (HepG2 [6]): 4.49%; Activity (HepG2 [10]): 1.17%; Activity (HepG2 [14]): 1.88%; Activity (HepG2 [15]): 6.4%; Activity (HepG2 [17]): 5.51%; Activity (HepG2 [18]): 3.77%; Activity (HepG2 [19]): 4.39%; viability at 0.5 µM (HepG2 [20]): 90%
CCCCCCCCCCCCOc1c(OC)ccc2cc3[n+](cc12)CCc1cc2c(cc1-3)OCO2.[Br-] | 0.1 µM | 0.93 µM | 0.26 µM | 0.28 µM | Activity [7]: <20%
CCCCCCCCOc1c(OC)ccc2cc3[n+](cc12)CCc1cc2c(cc1-3)OCO2 | 0.1 µM | 0.48 µM | 0.19 µM | 0.08 µM | –
COc1ccc2cc3[n+](cc2c1O)CCc1cc2c(cc1-3)OCO2 [BERBERRUBINE CHLORIDE] | > 50 µM | > 50 µM | > 50 µM | > 50 µM | –
COc1ccc2cc3[n+](cc2c1OCC=C(C)C)CCc1cc2c(cc1-3)OCO2 | 3.17 µM | 10.8 µM | 4.67 µM | 1.75 µM | –
COc1ccc2cc3[n+](cc2c1OC/C=C(\C)CCC=C(C)C)CCc1cc2c(cc1-3)OCO2 | 0.17 µM | 1.21 µM | 0.21 µM | 0.14 µM | –
CCCCOc1c(OC)ccc2cc3[n+](cc12)CCc1cc2c(cc1-3)OCO2 | 0.97 µM | 4.41 µM | 1.81 µM | 0.87 µM | –
